In ChEMBL document CHEMBL1773048, “Synthesis of glycopeptide dendrimers, dimerization and affinity for Concanavalin A” (Bioorg Med Chem, 2011):
Where a SMILES comes first, the peptide text is derived from it. Bridges are numbered along the chain shown (N, C = ends). Roman numbers before positions name the chains, in order. [ ]: non-standard residue; d: D form. The star is where a group is joined. αMan = OC[C@H]1O[C@H](*)[C@@H](O)[C@@H](O)[C@@H]1O; Mpa = O=C(O)CCS

Experiments:
[1] = Ratio of methyl alpha-D-mannoside IC50 to compound IC50 for binding affinity to Concanavalin A
Procedure, shortened: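 Relative potency is IC50 of methyl α-D-mannoside divided by inhibitor IC50. The reference is measured under the same conditions on the same plate by enhanced-sensitivity ELLA, and reference IC50 values are corrected to a common experimental value.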

[2] = Displacement of yeast mannan from Concanavalin A by Enzyme-linked lectin assay
Procedure, shortened: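 Enhanced-sensitivity ELLA. Yeast mannan (10 µg/mL in PBS with CaCl2 and MnCl2) is coated overnight on plates and blocked 1 h at 37 °C with PBS containing 10 mg/mL BSA. Two-fold serial dilutions of inhibitor are preincubated 1 h at 37 °C with biotinylated Con A (5 µg/mL), transferred to the plates and incubated 1 h at 37 °C. Preformed Neutravidin–biotin-HRP is added for 1 h, then ABTS/H2O2 at pH 4.0. A415 is read after 5 min. IC50 is taken at 50% inhibition, at least triplicate.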

[3] = Ratio of methyl alpha-D-mannoside IC50 to compound IC50 for binding affinity to Concanavalin A per carbohydrate moiety
Procedure, shortened: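 Valency-normalised relative potency is IC50 of methyl α-D-mannoside divided by (inhibitor IC50 × n), where n is the number of mannose units. The reference IC50 is measured on the same plate by enhanced-sensitivity ELLA.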

Compound	Ratio IC50 [1]	IC50 [2] [µM]	Ratio IC50 [3]
NC(=O)[C@H](CO)NC(=O)[C@H](CCCCNC(=O)[C@H](CCCCNC(=O)[C@H](Cc1ccc(O)cc1)NC(=O)CCS[C@H]1O[C@H](CO)[C@@H](O)[C@H](O)[C@@H]1O)NC(=O)[C@H](Cc1ccc(O)cc1)NC(=O)CCS[C@@H]1O[C@@H](CO)[C@H](O)[C@@H](O)[C@H]1O)NC(=O)[C@H](CCCCNC(=O)[C@H](Cc1ccc(O)cc1)NC(=O)CCS[C@H]1O[C@H](CO)[C@@H](O)[C@H](O)[C@@H]1O)NC(=O)[C@H](Cc1ccc(O)cc1)NC(=O)CCS[C@@H]1O[C@@H](CO)[C@H](O)[C@@H](O)[C@H]1O	24	55	6
NC(=O)[C@H](CSSC[C@H](NC(=O)[C@H](CCCCNC(=O)[C@H](Cc1ccc(O)cc1)NC(=O)CCS[C@H]1O[C@H](CO)[C@@H](O)[C@H](O)[C@@H]1O)NC(=O)[C@H](Cc1ccc(O)cc1)NC(=O)CCS[C@@H]1O[C@@H](CO)[C@H](O)[C@@H](O)[C@H]1O)C(N)=O)NC(=O)[C@H](CCCCNC(=O)[C@H](Cc1ccc(O)cc1)NC(=O)CCS[C@H]1O[C@H](CO)[C@@H](O)[C@H](O)[C@@H]1O)NC(=O)[C@H](Cc1ccc(O)cc1)NC(=O)CCS[C@@H]1O[C@@H](CO)[C@H](O)[C@@H](O)[C@H]1O	25.4	52	6.4
NC(=O)[C@H](CCCCNC(=O)[C@H](CCCCNC(=O)[C@H](Cc1ccc(O)cc1)NC(=O)CCS[C@H]1O[C@H](CO)[C@@H](O)[C@H](O)[C@@H]1O)NC(=O)[C@H](Cc1ccc(O)cc1)NC(=O)CCS[C@@H]1O[C@@H](CO)[C@H](O)[C@@H](O)[C@H]1O)NC(=O)[C@H](CCCCNC(=O)[C@H](Cc1ccc(O)cc1)NC(=O)CCS[C@H]1O[C@H](CO)[C@@H](O)[C@H](O)[C@@H]1O)NC(=O)[C@H](Cc1ccc(O)cc1)NC(=O)CCS[C@@H]1O[C@@H](CO)[C@H](O)[C@@H](O)[C@H]1O	25.4	52	6.4
NC(=O)[C@H](CCCCNC(=O)[C@H](Cc1ccc(O)cc1)NC(=O)CCS[C@H]1O[C@H](CO)[C@@H](O)[C@H](O)[C@@H]1O)NC(=O)[C@H](Cc1ccc(O)cc1)NC(=O)CCS[C@@H]1O[C@@H](CO)[C@H](O)[C@@H](O)[C@H]1O	8.8	150	4.4
NC(=O)[C@H](CSSC[C@H](NC(=O)[C@H](CCCCNC(=O)[C@H](CCCCNC(=O)[C@H](Cc1ccc(O)cc1)NC(=O)CCS[C@H]1O[C@H](CO)[C@@H](O)[C@H](O)[C@@H]1O)NC(=O)[C@H](Cc1ccc(O)cc1)NC(=O)CCS[C@@H]1O[C@@H](CO)[C@H](O)[C@@H](O)[C@H]1O)NC(=O)[C@H](CCCCNC(=O)[C@H](Cc1ccc(O)cc1)NC(=O)CCS[C@H]1O[C@H](CO)[C@@H](O)[C@H](O)[C@@H]1O)NC(=O)[C@H](Cc1ccc(O)cc1)NC(=O)CCS[C@@H]1O[C@@H](CO)[C@H](O)[C@@H](O)[C@H]1O)C(N)=O)NC(=O)[C@H](CCCCNC(=O)[C@H](CCCCNC(=O)[C@H](Cc1ccc(O)cc1)NC(=O)CCS[C@H]1O[C@H](CO)[C@@H](O)[C@H](O)[C@@H]1O)NC(=O)[C@H](Cc1ccc(O)cc1)NC(=O)CCS[C@@H]1O[C@@H](CO)[C@H](O)[C@@H](O)[C@H]1O)NC(=O)[C@H](CCCCNC(=O)[C@H](Cc1ccc(O)cc1)NC(=O)CCS[C@H]1O[C@H](CO)[C@@H](O)[C@H](O)[C@@H]1O)NC(=O)[C@H](Cc1ccc(O)cc1)NC(=O)CCS[C@@H]1O[C@@H](CO)[C@H](O)[C@@H](O)[C@H]1O	660	2	83
NC(=O)[C@H](CCC(=O)O)NC(=O)[C@H](CCCCNC(=O)[C@H](CCCCNC(=O)[C@H](Cc1ccc(O)cc1)NC(=O)CCS[C@H]1O[C@H](CO)[C@@H](O)[C@H](O)[C@@H]1O)NC(=O)[C@H](Cc1ccc(O)cc1)NC(=O)CCS[C@@H]1O[C@@H](CO)[C@H](O)[C@@H](O)[C@H]1O)NC(=O)[C@H](CCCCNC(=O)[C@H](Cc1ccc(O)cc1)NC(=O)CCS[C@H]1O[C@H](CO)[C@@H](O)[C@H](O)[C@@H]1O)NC(=O)[C@H](Cc1ccc(O)cc1)NC(=O)CCS[C@@H]1O[C@@H](CO)[C@H](O)[C@@H](O)[C@H]1O	14.2	93	3.6
NC(=O)[C@H](CSSC[C@H](NC(=O)[C@H](Cc1ccc(O)cc1)NC(=O)CCS[C@H]1O[C@H](CO)[C@@H](O)[C@H](O)[C@@H]1O)C(N)=O)NC(=O)[C@H](Cc1ccc(O)cc1)NC(=O)CCS[C@H]1O[C@H](CO)[C@@H](O)[C@H](O)[C@@H]1O (I: [Mpa](αMan)-Tyr-Cys-NH2 / II: [Mpa](αMan)-Tyr-Cys-NH2; disulfide I:3-II:3)	12.7	104	6.4
N=C(N)NCCC[C@H](NC(=O)[C@H](CCCCNC(=O)[C@H](Cc1ccc(O)cc1)NC(=O)CCS[C@@H]1O[C@@H](CO)[C@H](O)[C@@H](O)[C@H]1O)NC(=O)[C@H](Cc1ccc(O)cc1)NC(=O)CCS[C@H]1O[C@H](CO)[C@@H](O)[C@H](O)[C@@H]1O)C(=O)NCCCC[C@H](NC(=O)[C@H](CCCNC(=N)N)NC(=O)[C@H](CCCCNC(=O)[C@H](Cc1ccc(O)cc1)NC(=O)CCS[C@H]1O[C@H](CO)[C@@H](O)[C@H](O)[C@@H]1O)NC(=O)[C@H](Cc1ccc(O)cc1)NC(=O)CCS[C@H]1O[C@H](CO)[C@@H](O)[C@H](O)[C@@H]1O)C(N)=O	14.3	92	3.6
CO[C@H]1O[C@H](CO)[C@@H](O)[C@H](O)[C@@H]1O	1	1320	1
OC[C@H]1OC(O)[C@@H](O)[C@@H](O)[C@@H]1O (stereo partly drawn) [D-MANNOSE]	0.13	10500	0.13
NC(=O)[C@H](CCCCNC(=O)[C@H](CO)NC(=O)[C@H](CCCCNC(=O)[C@H](Cc1ccc(O)cc1)NC(=O)CCS[C@@H]1O[C@@H](CO)[C@H](O)[C@@H](O)[C@H]1O)NC(=O)[C@H](Cc1ccc(O)cc1)NC(=O)CCS[C@H]1O[C@H](CO)[C@@H](O)[C@H](O)[C@@H]1O)NC(=O)[C@H](CO)NC(=O)[C@H](CCCCNC(=O)[C@H](Cc1ccc(O)cc1)NC(=O)CCS[C@H]1O[C@H](CO)[C@@H](O)[C@H](O)[C@@H]1O)NC(=O)[C@H](Cc1ccc(O)cc1)NC(=O)CCS[C@H]1O[C@H](CO)[C@@H](O)[C@H](O)[C@@H]1O	20.6	64	5.2
NC(=O)[C@H](CCCCNC(=O)[C@H](CCC(=O)O)NC(=O)[C@H](CCCCNC(=O)[C@H](Cc1ccc(O)cc1)NC(=O)CCS[C@@H]1O[C@@H](CO)[C@H](O)[C@@H](O)[C@H]1O)NC(=O)[C@H](Cc1ccc(O)cc1)NC(=O)CCS[C@H]1O[C@H](CO)[C@@H](O)[C@H](O)[C@@H]1O)NC(=O)[C@H](CCC(=O)O)NC(=O)[C@H](CCCCNC(=O)[C@H](Cc1ccc(O)cc1)NC(=O)CCS[C@H]1O[C@H](CO)[C@@H](O)[C@H](O)[C@@H]1O)NC(=O)[C@H](Cc1ccc(O)cc1)NC(=O)CCS[C@H]1O[C@H](CO)[C@@H](O)[C@H](O)[C@@H]1O	22	60	5.5
N=C(N)NCCC[C@H](NC(=O)[C@H](CCCCNC(=O)[C@H](CCCCNC(=O)[C@H](Cc1ccc(O)cc1)NC(=O)CCS[C@H]1O[C@H](CO)[C@@H](O)[C@H](O)[C@@H]1O)NC(=O)[C@H](Cc1ccc(O)cc1)NC(=O)CCS[C@@H]1O[C@@H](CO)[C@H](O)[C@@H](O)[C@H]1O)NC(=O)[C@H](CCCCNC(=O)[C@H](Cc1ccc(O)cc1)NC(=O)CCS[C@H]1O[C@H](CO)[C@@H](O)[C@H](O)[C@@H]1O)NC(=O)[C@H](Cc1ccc(O)cc1)NC(=O)CCS[C@@H]1O[C@@H](CO)[C@H](O)[C@@H](O)[C@H]1O)C(N)=O	21.3	62	5.3
O=[N+]([O-])c1ccc(O[C@H]2O[C@H](CO)[C@@H](O)[C@H](O)[C@@H]2O)cc1	2.1	644	2.1
NC(=O)[C@H](CCCCNC(=O)[C@H](CCCCNC(=O)[C@H](CCCCNC(=O)[C@H](Cc1ccc(O)cc1)NC(=O)CCS[C@H]1O[C@H](CO)[C@@H](O)[C@H](O)[C@@H]1O)NC(=O)[C@H](Cc1ccc(O)cc1)NC(=O)CCS[C@@H]1O[C@@H](CO)[C@H](O)[C@@H](O)[C@H]1O)NC(=O)[C@H](CCCCNC(=O)[C@H](Cc1ccc(O)cc1)NC(=O)CCS[C@@H]1O[C@@H](CO)[C@H](O)[C@@H](O)[C@H]1O)NC(=O)[C@H](Cc1ccc(O)cc1)NC(=O)CCS[C@@H]1O[C@@H](CO)[C@H](O)[C@@H](O)[C@H]1O)NC(=O)[C@H](CCCCNC(=O)[C@H](CCCCNC(=O)[C@H](Cc1ccc(O)cc1)NC(=O)CCS[C@@H]1O[C@@H](CO)[C@H](O)[C@@H](O)[C@H]1O)NC(=O)[C@H](Cc1ccc(O)cc1)NC(=O)CCS[C@H]1O[C@H](CO)[C@@H](O)[C@H](O)[C@@H]1O)NC(=O)[C@H](CCCCNC(=O)[C@H](Cc1ccc(O)cc1)NC(=O)CCS[C@H]1O[C@H](CO)[C@@H](O)[C@H](O)[C@@H]1O)NC(=O)[C@H](Cc1ccc(O)cc1)NC(=O)CCS[C@H]1O[C@H](CO)[C@@H](O)[C@H](O)[C@@H]1O	455	2.9	57
